Experimental data from paper PMC5569649 (Clinical Drug Investigation, 2017).
Structures can show the parent of a compound that is named as a salt. Non-standard residues stand in square brackets, D forms with d. Residues, ends and D or L forms follow the SMILES beside them. *: point of attachment. dPhe(4-NHCONH2) = NC(=O)Nc1ccc(C[C@@H](N)C(=O)O)cc1; Dihydroorotyl(S) = O=C1C[C@@H](C(=O)*)NC(=O)N1; dPhe(4-Cl) = N[C@H](Cc1ccc(Cl)cc1)C(=O)O; Phe(4-NH2) = Nc1ccc(C[C@H](N)C(=O)O)cc1; d2Nal = N[C@H](Cc1ccc2ccccc2c1)C(=O)O; Lys(iPr) = CC(C)NCCCC[C@H](N)C(=O)O; d3Pal = N[C@H](Cc1cccnc1)C(=O)O

Tests used:
[1] = test system: QT interval / cardiac repolarisation in healthy men; assay: Thorough QT/QTc study, 12-lead ECG, QTcF; type: in vivo; settings: for No. of subjects with ΔQTcF >30 ms / No. of subjects with ΔQTcF >60 ms / No. of subjects with ΔQTcF ≤30 ms / No. of subjects with QTcF >450 ms / No. of subjects with QTcF >480 ms / No. of subjects with QTcF >500 ms / No. of subjects with QTcF ≤450 ms: categorical analysis, degarelix n = 76, moxifloxacin n = 78; for No. of subjects with ΔQTcF >30 ms / No. of subjects with ΔQTcF >60 ms / No. of subjects with ΔQTcF ≤30 ms: change from baseline
[2] = Degarelix plasma concentration; type: in vivo, healthy men
Procedure, shortened: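 Single 60-min iv infusion of 2.8 mg in 5% glucose. Plasma sampled predose and at 30, 60, 90, 120, 150, 180 min, 6, 12 and 24 h after infusion start. Assay: validated solid-phase extraction with LC–MS/MS, quantification range 0.500–100 ng/mL (up to 500 ng/mL after dilution), precision and bias within 10%. Parameters from noncompartmental analysis; values below LLOQ or missing were excluded.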

healthy men = assay: Safety assessments; type: in vivo
Procedure, shortened: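 Six-sequence crossover of iv test compound, iv placebo and oral moxifloxacin, with 7–10 day washouts. Adverse events, 12-lead ECG and vital signs were monitored throughout. Clinical chemistry, haematology and urinalysis were run by a central laboratory. Adverse event was defined as any untoward medical occurrence in a participant.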

[3] = test system: human ether-a-go-go-related gene (hERG) channel; settings: preclinical investigations; ref Ferring Pharmaceuticals, unpublished data; cited from earlier work
[4] = cited from earlier work
human GnRH receptor = settings: cited from earlier work

SMILES | No. of subjects with ΔQTcF >30 ms [1] | No. of subjects with ΔQTcF >60 ms [1] | No. of subjects with ΔQTcF ≤30 ms [1] | No. of subjects with QTcF >450 ms [1] | No. of subjects with QTcF >480 ms [1] | No. of subjects with QTcF >500 ms [1] | No. of subjects with QTcF ≤450 ms [1] | Number of AEs reported (healthy men; after each treatment) | also measured
CC(=O)N[C@H](Cc1ccc2ccccc2c1)C(=O)N[C@H](Cc1ccc(Cl)cc1)C(=O)N[C@H](Cc1cccnc1)C(=O)N[C@@H](CO)C(=O)N[C@@H](Cc1ccc(NC(=O)[C@@H]2CC(=O)NC(=O)N2)cc1)C(=O)N[C@H](Cc1ccc(NC(N)=O)cc1)C(=O)N[C@@H](CC(C)C)C(=O)N[C@@H](CCCCNC(C)C)C(=O)N1CCC[C@H]1C(=O)N[C@H](C)C(N)=O [degarelix] (Ac-[d2Nal][dPhe(4-Cl)][d3Pal]S[Phe(4-NH2)](Dihydroorotyl(S))[dPhe(4-NHCONH2)]L[Lys(iPr)]P[dA]-NH2) | 3 (4%) n (%) | 0 n (%) | 73 (96%) n (%) | 0 n (%) | 0 n (%) | 0 n (%) | 76 (100%) n (%) | 27 | One-sided 95% upper confidence boundaries for ΔΔQTcF at any of the nine timepoints ([1]; degarelix 2.8 mg iv over 60 min, 24-h period after start of infusion): ≤ 10 ms; Mean maximum baseline-corrected difference versus placebo in QTcF ([1]; degarelix 2.8 mg iv over 60 min, time-matched): < 4 ms; Slope of concentration-response effect on QTcF compared with placebo ([1]; repeated measures ANCOVA, 677 observations from 79 subjects): slightly negative slope; Degarelix concentration at 24 h relative to Cmax ([2]; 24 h after start of degarelix 2.8 mg iv administration): < 10%; Cmax ([2]; male, human, plasma, iv, 2.8 mg): 222 ng/mL; Median maximal degarelix plasma concentration ([2]; single dose 2.8 mg infused iv over 60 min at constant rate): approximately 220 ng/mL; Intensity of AEs (healthy men; after degarelix treatment): mild intensity; Mean changes in placebo-corrected HR, PR and QRS durations (healthy men; degarelix 2.8 mg iv): did not show any clinically relevant results; Effect on hERG channel [3]: no effect; Median peak concentration ([4]; single subcutaneous administration of 240 mg, prostate cancer): 66 ng/mL; Half-life ([4]; subcutaneous administration, slow-release phase from in situ depot): several weeks; Affinity and selectivity towards the human GnRH receptor (human GnRH receptor): high affinity and selectivity
COc1c(N2C[C@@H]3CCCN[C@@H]3C2)c(F)cc2c(=O)c(C(=O)O)cn(C3CC3)c12 [moxifloxacin, moxifloxacin hydrochloride] | 15 (19%) n (%) | 0 n (%) | 63 (81%) n (%) | 2 (3%) n (%) | 0 n (%) | 0 n (%) | 76 (97%) n (%) | 29 | QTc prolongation produced by positive control ([1]; moxifloxacin 400 mg oral): ≥ 5 ms; Lower bound of 98.3% CI for ΔΔQTcF (moxifloxacin vs placebo) ([1]; moxifloxacin 400 mg single oral dose, at 2.5, 3 and 6 h, assay sensitivity): exceeded 5 ms; Subjects reporting AEs (healthy men; 80 subjects randomised, after each treatment): 22 (28%) n (%)
